One series relates to Vero. The experiment in a line: Cytotoxicity against African green monkey Vero cells assessed as reduction in cell viability after 72 hrs by resazurin dye based assay. The settings on record: Chlorocebus sabaeus. Put shortly:
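Vero monkey kidney cells grown at 37 °C, 5 % CO2, in RPMI with 10 % heat-inactivated FBS. Seeded at 1.25 × 10^4 mL-1 with compound at 1000 to 1 µM (DMSO 0.01 % v/v). After 48 h, resazurin added for a further 24 h, then SDS. Absorbance read at 570/600 nm. IC50 from triplicates in four separate determinations.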

Series [1] deals with Trypanosoma cruzi. The experiment in a line: Trypanocidal activity against Trypanosoma cruzi IRHOD/CO/2008/SN3 DTU 1 epimastigotes after 48 hrs by resazurin dye based assay. Format: functional, organism-based. The settings on record: IRHOD/CO/2008/SN3 DTU 1, 48 h. The procedure, abridged:
(§1)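 Exponential-phase epimastigotes were seeded at 5×10^5 mL^-1 with compounds at 100–0.2 µM (DMSO 0.01% v/v) at 28 °C. After 48 h, resazurin was added for another 24 h. SDS was then added and absorbance read at 570 and 600 nm.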

For series [2], the system named is Trypanosoma cruzi. The series can be described thus: Trypanocidal activity against Trypanosoma cruzi MHOM/Pe/2011/Arequipa DTU 5 epimastigotes after 48 hrs by resazurin dye based assay. The format is functional, organism-based. The settings on record: MHOM/Pe/2011/Arequipa DTU 5, 48 h. Put shortly: as §1
A short description of series [3]: Selectivity index, ratio of IC50 for African green monkey Vero cells to IC50 for Trypanosoma cruzi MHOM/Pe/2011/Arequipa DTU 5 epimastigotes. As to conditions: read-out: Ratio IC50. The format is toxicity. The procedure, abridged:
(§2)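 SI is Vero IC50 divided by the IC50 for the stated parasite form. For Vero cytotoxicity, cells were seeded at 1.25×10^4 mL^-1 with compounds at 1000–1 µM, incubated 48 h, then given resazurin for a further 24 h (72 h total), with absorbance read at 570/600 nm. Triplicate, four determinations.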

Series [4] in a line: Selectivity index, ratio of IC50 for African green monkey Vero cells to IC50 for Trypanosoma cruzi TINF/CH/1956/Tulahuen DTU 6 epimastigotes. The format is toxicity. The settings on record: read-out: Ratio IC50. Put shortly: as §2
In series [5] the test system is Trypanosoma cruzi. The series can be described thus: Trypanocidal activity against Trypanosoma cruzi TINF/CH/1956/Tulahuen DTU 6 epimastigotes after 48 hrs by resazurin dye based assay. As to conditions: TINF/CH/1956/Tulahuen DTU 6, 48 h. Format: functional, organism-based. Put shortly: as §1
The nature of series [6]: Selectivity index, ratio of IC50 for African green monkey Vero cells to IC50 for Trypanosoma cruzi IRHOD/CO/2008/SN3 DTU 1 epimastigotes. The format is toxicity. As to conditions: read-out: Ratio IC50. The procedure, abridged:
as §2

pIC50: −log10 of the molar value.

Consider `O=C(CCN1CCN(c2ccc(C(F)(F)F)cc2)CC1)c1ccc(Br)cc1`, for which the negative logarithm of the IC50 (pIC50) in the series with Vero is 4.10; in the series with Trypanosoma cruzi [1], 4.55; with Trypanosoma cruzi [2], 4.52; in the series on Trypanosoma cruzi [5] it was 4.55. Also, the selectivity ratio in series [3] came out at 2.6; in series [4], 2.8; in series [6], 2.8.
For the compound `O=C(CCN1CCN(c2ccc(C(F)(F)F)cc2)CC1)c1ccc(OC(F)(F)F)cc1`, the pIC50 is 4.19 in the series with Vero, 4.42 with Trypanosoma cruzi [1], 4.29 with Trypanosoma cruzi [2] and 4.06 with Trypanosoma cruzi [5]. Moreover, the selectivity ratio in series [3] worked out at 1.3; in series [4] it was 0.8; in series [6], 1.7.
As to `O=C(CCN1CCN(c2ccc(F)cc2)CC1)c1ccc(OC(F)(F)F)cc1`, the pIC50 in the series on Vero was 4.15; in the series on Trypanosoma cruzi [1], 4.56; with Trypanosoma cruzi [2], 4.07; in the series on Trypanosoma cruzi [5] it was 4.28. The selectivity ratio in series [3] came to 0.8; in series [4], 1.3; in series [6], 2.5.
`O=C(CCN1CCN(c2ccc(Cl)cc2)CC1)c1ccc(F)c(Cl)c1`: the pIC50 was 3.94 in the series on Vero, 4.53 in the series with Trypanosoma cruzi [1], 4.34 in the series with Trypanosoma cruzi [2] and 4.54 with Trypanosoma cruzi [5]. In addition, the selectivity ratio in series [3] was determined as 2.5; in series [4] it was 3.9; in series [6], 3.9.
For the compound `O=C(CCN1CCN(c2ccc(F)cc2)CC1)c1ccc(F)c(Cl)c1`, the pIC50 was 3.73 in the series on Vero, 4.38 in the series with Trypanosoma cruzi [1], 4.60 with Trypanosoma cruzi [2] and 4.43 with Trypanosoma cruzi [5]. Also, the selectivity ratio in series [3] stood at 7.3; in series [4], 5; in series [6], 4.5.
Take `O=C(CCN1CCN(c2ccc(C(F)(F)F)cc2)CC1)c1ccccc1`: the pIC50 was 4.80 in the series on Vero, 4.79 in the series on Trypanosoma cruzi [1], 4.89 with Trypanosoma cruzi [2] and 4.60 in the series with Trypanosoma cruzi [5]. Further, the selectivity ratio in series [3] amounted to 1.2; in series [4], 0.6; in series [6], 1.
Consider `Cc1ccc(C(=O)CCN2CCN(c3ccc(Cl)cc3)CC2)cc1`, for which the negative-log IC50 (pIC50) in the series on Vero was 3.74; in the series on Trypanosoma cruzi [1], 4.59; in the series on Trypanosoma cruzi [2], 4.50; with Trypanosoma cruzi [5], 4.53. Also, the selectivity ratio in series [3] was determined as 5.8; in series [4], 6.2; in series [6] it was 7.1.
Turning to `O=C(CCN1CCN(c2ccc(C(F)(F)F)cc2)CC1)c1ccc(F)c(Br)c1`, the pIC50 is 4.18 in the series with Vero, 4.68 in the series on Trypanosoma cruzi [1], 4.33 with Trypanosoma cruzi [2] and 4.59 in the series with Trypanosoma cruzi [5]. Also, the results for the selectivity ratio in series [3], in series [4] and in series [6] were 1.4, 2.6 and 3.2, respectively.
For the compound `O=C(CCN1CCN(c2ccc(F)cc2)CC1)c1ccc(C(F)(F)F)cc1`, the negative-log IC50 (pIC50) was 4.55 with Vero, 4.18 with Trypanosoma cruzi [1], 4.43 in the series on Trypanosoma cruzi [2] and 4.22 in the series with Trypanosoma cruzi [5]. In addition, the values for the selectivity ratio in series [3], in series [4] and in series [6] were 0.8, 0.5 and 0.4, respectively.
With `O=C(CCN1CCN(c2ccc(C(F)(F)F)cc2)CC1)c1ccc(F)c(Cl)c1`, the negative-log IC50 (pIC50) with Vero is 4.13; in the series on Trypanosoma cruzi [1], 4.35; with Trypanosoma cruzi [2] it was 4.67; in the series with Trypanosoma cruzi [5], 4.54. Also, the selectivity ratio in series [3] was found to be 3.4; in series [4] it was 2.6; in series [6] it was 1.7.
Turning to `O=C(CCN1CCN(c2ccc([N+](=O)[O-])cc2)CC1)c1ccc(F)c(F)c1`, the pIC50 is 3.91 in the series with Vero, 3.80 in the series with Trypanosoma cruzi [1], 4.07 with Trypanosoma cruzi [2] and 4.27 in the series on Trypanosoma cruzi [5]. Also, the selectivity ratio is 1.4 in series [3], 2.3 in series [4] and 0.8 in series [6].
In the case of `O=C(CCN1CCN(c2ccccc2F)CC1)c1ccc(F)cc1`, the negative-log IC50 (pIC50) was 4.31 with Vero, 4.28 with Trypanosoma cruzi [1], 4.42 with Trypanosoma cruzi [2] and 4.27 in the series on Trypanosoma cruzi [5]. Further, the figures for the selectivity ratio in series [3], in series [4] and in series [6] were 1.3, 0.9 and 0.9, respectively.
For the compound `O=C(CCN1CCN(c2ccc(Cl)cc2)CC1)c1ccc(Br)cc1`, the negative-log IC50 (pIC50) in the series on Vero was 4.28; with Trypanosoma cruzi [1], 4.58; in the series with Trypanosoma cruzi [2], 4.37; in the series with Trypanosoma cruzi [5] it was 4.68. Further, the figures for the selectivity ratio in series [3], in series [4] and in series [6] were 1.2, 2.5 and 2, respectively.
For the compound `COc1ccc(C(=O)CCN2CCN(Cc3cccc(F)c3)CC2)cc1OC`, the pIC50 in the series with Vero is 4.65; with Trypanosoma cruzi [1], 4.32; in the series on Trypanosoma cruzi [2] it was 4.31; with Trypanosoma cruzi [5], 4.39. The selectivity ratio in series [3] came out at 0.5; in series [4] it was 0.6; in series [6], 0.5.
In the case of `COc1ccc(C(=O)CCN2CCN(c3ccc(C(F)(F)F)cc3)CC2)cc1`, the pIC50 in the series on Vero is 3.87; in the series with Trypanosoma cruzi [1] it was 4.49; with Trypanosoma cruzi [2] it was 4.14; with Trypanosoma cruzi [5], 4.36. Also, the selectivity ratio in series [3] worked out at 1.9; in series [4], 3.1; in series [6], 4.2.
In the case of `O=C(CCN1CCN(c2ccc(C(F)(F)F)cc2)CC1)c1ccc(F)c(F)c1`, the pIC50 with Vero was 4.85; with Trypanosoma cruzi [1], 4.54; with Trypanosoma cruzi [2], 4.48; in the series on Trypanosoma cruzi [5], 4.27. Further, the selectivity ratio stood at 0.4 in series [3], 0.3 in series [4] and 0.5 in series [6].
`COc1ccc(C(=O)CCN2CCN(Cc3cccc(C)c3)CC2)cc1OC`: the negative-log IC50 (pIC50) is 4.28 in the series with Vero, 4.62 in the series on Trypanosoma cruzi [1], 4.71 with Trypanosoma cruzi [2] and 4.55 with Trypanosoma cruzi [5]. The results for the selectivity ratio in series [3], in series [4] and in series [6] were 2.7, 1.8 and 2.2, respectively.
On to `O=C(CCN1CCN(c2ccc(F)cc2)CC1)c1ccc(Br)cc1`, for which the pIC50 in the series on Vero was 4.00; in the series on Trypanosoma cruzi [1], 4.25; with Trypanosoma cruzi [2], 4.65; in the series on Trypanosoma cruzi [5], 4.31. Moreover, the selectivity ratio in series [3] turned out to be 4.4; in series [4] it was 2; in series [6], 1.8.
In the case of `Cc1ccc(C(=O)CCN2CCN(c3ccc(F)cc3)CC2)cc1`, the pIC50 in the series on Vero was 4.26; in the series on Trypanosoma cruzi [1], 4.10; with Trypanosoma cruzi [2], 4.36; in the series with Trypanosoma cruzi [5] it was 4.60. The results for the selectivity ratio in series [3], in series [4] and in series [6] were 1.3, 2.2 and 0.7, respectively.
On to `COc1ccc(C(=O)CCN2CCN(Cc3ccccc3)CC2)cc1OC`, for which the pIC50 in the series with Vero is 4.32; with Trypanosoma cruzi [1], 4.26; in the series with Trypanosoma cruzi [2], 4.53; in the series on Trypanosoma cruzi [5], 4.34. Also, the selectivity ratio was found to be 1.6 in series [3], 1 in series [4] and 0.9 in series [6].
As to `O=C(CCN1CCN(c2ccc([N+](=O)[O-])cc2)CC1)c1ccc(C(F)(F)F)cc1`, the pIC50 in the series with Vero was 4.12; in the series on Trypanosoma cruzi [1] it was 4.70; in the series with Trypanosoma cruzi [2], 4.87; in the series with Trypanosoma cruzi [5] it was 4.82. Further, the selectivity ratio in series [3] came out at 5.6; in series [4], 5; in series [6], 3.8.
